Results as given in ChEMBL document CHEMBL3227952, “Potential organ- or tumor-imaging agents. 18. Radioiodinated diamines and bisquaternaries” (J Med Chem, 1979).

Legend:
Lung [1] = assay: Drug uptake in Sprague-Dawley rat lung at 11.9 to 12.1 uCi, iv after 2 hrs by liquid scintillation counting; format: ADME, organism-based; conditions: in vivo, in the assay text read “gamma counting” for “liquid scintillation counting”
In short: (§1)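 Five rats per time point were exsanguinated under ether. Organs were excised, rinsed, blotted and weighed. Duplicate samples were counted in a well-scintillation gamma counter (87% efficiency). Results are % administered dose/g, mean ± SEM.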

[2] = Drug uptake in Sprague-Dawley rat bone marrow at 11.9 to 12.1 uCi, iv after 0.5 hrs by liquid scintillation counting; format: ADME, organism-based; conditions: in vivo
In short: (§2)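 Dosing was by tail vein under ether. Five rats were killed by exsanguination at each time. Organs were rinsed, blotted and weighed, with duplicate samples in cellulose acetate capsules. Samples were counted in a well-scintillation gamma counter at 87% efficiency. Results are % administered dose/g, mean ± SEM.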

Thyroid gland [3] = assay: Drug uptake in Sprague-Dawley rat thyroid at 11.9 to 12.1 uCi, iv after 2 hrs by liquid scintillation counting; format: ADME, organism-based; conditions: in vivo, in the assay text read “well-scintillation gamma counting” for “liquid scintillation counting”; in short: as §1
Blood [4] = assay: Drug uptake in Sprague-Dawley rat blood at 11.9 to 12.1 uCi, iv after 2 hrs by liquid scintillation counting; format: ADME, organism-based; conditions: in vivo
Spleen [5] = assay: Drug uptake in Sprague-Dawley rat spleen at 11.9 to 12.1 uCi, iv after 0.5 hrs by liquid scintillation counting; format: ADME, organism-based; conditions: in vivo
Blood [6] = assay: Drug uptake in Sprague-Dawley rat blood at 11.9 to 12.1 uCi, iv after 0.5 hrs by liquid scintillation counting; format: ADME, organism-based; conditions: in vivo
Duodenum [7] = assay: Drug uptake in Sprague-Dawley rat duodenum at 11.9 to 12.1 uCi, iv after 0.5 hrs by liquid scintillation counting; format: ADME, organism-based; conditions: in vivo
Kidney [8] = assay: Drug uptake in Sprague-Dawley rat kidney at 11.9 to 12.1 uCi, iv after 2 hrs by liquid scintillation counting; format: ADME, organism-based; conditions: in vivo, in the assay text read “gamma counting” for “liquid scintillation counting”; in short: as §1
Adrenal [9] = assay: Drug uptake in Sprague-Dawley rat adrenal at 11.9 to 12.1 uCi, iv after 2 hrs by liquid scintillation counting; format: ADME, organism-based, Adrenal gland; conditions: in vivo; in short: as §2
[10] = Drug uptake in Sprague-Dawley rat diaphragm at 11.9 to 12.1 uCi, iv after 0.5 hrs by liquid scintillation counting; format: ADME, organism-based; conditions: in vivo; in short: as §2
[11] = Drug uptake in Sprague-Dawley rat dorsolateral prostate at 11.9 to 12.1 uCi, iv after 0.5 hrs by liquid scintillation counting; format: ADME, organism-based, Prostate gland; conditions: in vivo
Brain [12] = assay: Drug uptake in Sprague-Dawley rat brain at 11.9 to 12.1 uCi, iv after 2 hrs by liquid scintillation counting; format: ADME, organism-based; conditions: in vivo
Lung [13] = assay: Drug uptake in Sprague-Dawley rat lung at 11.9 to 12.1 uCi, iv after 0.5 hrs by liquid scintillation counting; format: ADME, organism-based; conditions: in vivo
Kidney [14] = assay: Drug uptake in Sprague-Dawley rat kidney at 11.9 to 12.1 uCi, iv after 0.5 hrs by liquid scintillation counting; format: ADME, organism-based; conditions: in vivo
Pancreas [15] = assay: Drug uptake in Sprague-Dawley rat pancreas at 11.9 to 12.1 uCi, iv after 2 hrs by liquid scintillation counting; format: ADME, organism-based; conditions: in vivo, in the assay text read “well-scintillation gamma counting” for “liquid scintillation counting”; in short: as §1
Pituitary gland [16] = assay: Drug uptake in Sprague-Dawley rat pituitary at 11.9 to 12.1 uCi, iv after 0.5 hrs by liquid scintillation counting; format: ADME, organism-based; conditions: in vivo
Pituitary gland [17] = assay: Drug uptake in Sprague-Dawley rat pituitary at 11.9 to 12.1 uCi, iv after 2 hrs by liquid scintillation counting; format: ADME, organism-based; conditions: in vivo, in the assay text read “well-scintillation gamma counting” for “liquid scintillation counting”; in short: as §1
Duodenum [18] = assay: Drug uptake in Sprague-Dawley rat duodenum at 11.9 to 12.1 uCi, iv after 2 hrs by liquid scintillation counting; format: ADME, organism-based; conditions: in vivo, in the assay text read “gamma counting” for “liquid scintillation counting”; in short: as §2
Liver [19] = assay: Drug uptake in Sprague-Dawley rat liver at 11.9 to 12.1 uCi, iv after 0.5 hrs by liquid scintillation counting; format: ADME, organism-based; conditions: in vivo; in short: as §1
[20] = Drug uptake in Sprague-Dawley rat diaphragm at 11.9 to 12.1 uCi, iv after 2 hrs by liquid scintillation counting; format: ADME, organism-based; conditions: in vivo
Brain [21] = assay: Drug uptake in Sprague-Dawley rat brain at 11.9 to 12.1 uCi, iv after 0.5 hrs by liquid scintillation counting; format: ADME, organism-based; conditions: in vivo
[22] = Drug uptake in Sprague-Dawley rat dorsolateral prostate at 11.9 to 12.1 uCi, iv after 2 hrs by liquid scintillation counting; format: ADME, organism-based, Prostate gland; conditions: in vivo
Heart [23] = assay: Drug uptake in Sprague-Dawley rat heart at 11.9 to 12.1 uCi, iv after 2 hrs by liquid scintillation counting; format: ADME, organism-based; conditions: in vivo, in the assay text read “gamma counting” for “liquid scintillation counting”; in short: as §2
Thyroid gland [24] = assay: Drug uptake in Sprague-Dawley rat thyroid at 11.9 to 12.1 uCi, iv after 0.5 hrs by liquid scintillation counting; format: ADME, organism-based; conditions: in vivo; in short: as §1
Adrenal [25] = assay: Drug uptake in Sprague-Dawley rat adrenal at 11.9 to 12.1 uCi, iv after 0.5 hrs by liquid scintillation counting; format: ADME, organism-based, Adrenal gland; conditions: in vivo
Liver [26] = assay: Drug uptake in Sprague-Dawley rat liver at 11.9 to 12.1 uCi, iv after 2 hrs by liquid scintillation counting; format: ADME, organism-based; conditions: in vivo, in the assay text read “gamma counting” for “liquid scintillation counting”; in short: as §1
Testes [27] = assay: Drug uptake in Sprague-Dawley rat testes at 11.9 to 12.1 uCi, iv after 2 hrs by liquid scintillation counting; format: ADME, organism-based, Testis; conditions: in vivo, in the assay text read “well-scintillation gamma counting” for “liquid scintillation counting”; in short: as §1
Testes [28] = assay: Drug uptake in Sprague-Dawley rat testes at 11.9 to 12.1 uCi, iv after 0.5 hrs by liquid scintillation counting; format: ADME, organism-based, Testis; conditions: in vivo; in short: as §1
[29] = Drug uptake in Sprague-Dawley rat bone marrow at 11.9 to 12.1 uCi, iv after 2 hrs by liquid scintillation counting; format: ADME, organism-based; conditions: in vivo
Spleen [30] = assay: Drug uptake in Sprague-Dawley rat spleen at 11.9 to 12.1 uCi, iv after 2 hrs by liquid scintillation counting; format: ADME, organism-based; conditions: in vivo, in the assay text read “well-scintillation gamma counting” for “liquid scintillation counting”; in short: as §1
Pancreas [31] = assay: Drug uptake in Sprague-Dawley rat pancreas at 11.9 to 12.1 uCi, iv after 0.5 hrs by liquid scintillation counting; format: ADME, organism-based; conditions: in vivo; in short: as §1
[32] = Drug uptake in Sprague-Dawley rat ventral prostate at 11.9 to 12.1 uCi, iv after 2 hrs by liquid scintillation counting; format: ADME, organism-based, Prostate gland; conditions: in vivo; in short: as §1
[33] = Drug uptake in Sprague-Dawley rat ventral prostate at 11.9 to 12.1 uCi, iv after 0.5 hrs by liquid scintillation counting; format: ADME, organism-based, Prostate gland; conditions: in vivo
Heart [34] = assay: Drug uptake in Sprague-Dawley rat heart at 11.9 to 12.1 uCi, iv after 0.5 hrs by liquid scintillation counting; format: ADME, organism-based; conditions: in vivo

Drug uptake (Lung [1]): 1.065 % ID/g | Drug uptake [2]: 0.483 % ID/g | Drug uptake (Thyroid gland [3]): 3.114 % ID/g | Drug uptake (Blood [4]): 0.038 % ID/g | Drug uptake (Spleen [5]): 1.402 % ID/g | Drug uptake (Blood [6]): 0.05 % ID/g | Drug uptake (Duodenum [7]): 1.053 % ID/g | Drug uptake (Kidney [8]): 2.225 % ID/g | Drug uptake (Adrenal [9]): 1.84 % ID/g | Drug uptake [10]: 0.241 % ID/g | Drug uptake [11]: 0.657 % ID/g | Drug uptake (Brain [12]): 1.255 % ID/g | Drug uptake (Lung [13]): 1.993 % ID/g | Drug uptake (Kidney [14]): 3.598 % ID/g | Drug uptake (Pancreas [15]): 0.349 % ID/g | Drug uptake (Pituitary gland [16]): 0.899 % ID/g | Drug uptake (Pituitary gland [17]): 0.684 % ID/g | Drug uptake (Duodenum [18]): 0.349 % ID/g | Drug uptake (Liver [19]): 1.069 % ID/g | Drug uptake [20]: 0.114 % ID/g | Drug uptake (Brain [21]): 1.791 % ID/g | Drug uptake [22]: 0.614 % ID/g | Drug uptake (Heart [23]): 0.174 % ID/g | Drug uptake (Thyroid gland [24]): 5.001 % ID/g | Drug uptake (Adrenal [25]): 2.287 % ID/g | Drug uptake (Liver [26]): 1.042 % ID/g | Drug uptake (Testes [27]): 0.163 % ID/g | Drug uptake (Testes [28]): 0.154 % ID/g | Drug uptake [29]: 0.569 % ID/g | Drug uptake (Spleen [30]): 1.511 % ID/g | Drug uptake (Pancreas [31]): 0.737 % ID/g | Drug uptake [32]: 0.588 % ID/g | Drug uptake [33]: 0.673 % ID/g | Drug uptake (Heart [34]): 0.367 % ID/g
SMILES: CN(C)Cc1ccc(CN(C)C)c([125I])c1
